Measured values: article PMC7079113 (Diabetes, Obesity & Metabolism, 2019)
Marks after values point to notes of the source that are not given here.

Legend:
[1] = test system: glucose infusion rate; assay: 30-hour automated euglycaemic clamp; format: in vivo, patients with type 1 diabetes mellitus (human); settings: for AUCGIR0–6h, geometric mean (90% CI): 0-6 h; for AUCGIR0–6h, geometric mean (90% CI) / AUCGIR6–30h, geometric mean (90% CI): N = 111 MYL-1501D, 111 US IG, 113 EU IG; for AUCGIR6–30h, geometric mean (90% CI): 6-30 h
[2] = LC–MS/MS; for AUCins.0‐6h of M1, geometric mean (90% CI) / AUCins.6‐30h of M1, geometric mean (90% CI): secondary PK endpoint, 87 US IG; for AUCins.0‐6h of M1, geometric mean (90% CI): N = 85 MYL-1501D, 84 EU IG; for AUCins.6‐30h of M1, geometric mean (90% CI): N = 87 MYL-1501D, 86 EU IG
[3] = Single-dose safety and local tolerability; format: in vivo, patients with type 1 diabetes mellitus (human); settings: for Hypoglycaemic events at various time points after the clamp period: > 30 hours after injection, considered a side effect of the patients' usual insulin treatment; for Number of AEs during or after administration / Patients who experienced AEs during or after administration / Patients who experienced AEs during or after administration, percentage: safety population N = 114
Outline: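 Randomised crossover in which each patient received three insulin glargine preparations as single s.c. 0.4 U/kg doses, at visits 5–28 days apart (minimum 5-day washout). Each dose was given under a 30-h automated euglycaemic clamp. Safety and injection-site tolerability were assessed at each visit: AEs, haematology, biochemistry, urinalysis, physical exam, vital signs, ECGs and blood glucose. Hypoglycaemia was graded severe/symptomatic/asymptomatic. Results were summarised descriptively.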

[4] = ELISA, ratio of treatments vs US IG
[5] = secondary PD, vs US IG, N = 111
[6] = vs US IG, N = 74 (MYL-1501D), 72 (EU IG)

Which “AUCGIR0–6h, geometric mean (90% CI)” value ([1]; secondary PD) does the source give for insulin glargine [US IG] here?
The value was 88.3 (59.7–131) mg/kg.

And the “AUCGIR6–30h, geometric mean (90% CI)” value ([1]; secondary PD)?
The value was 522 (384–710) mg/kg.

And the “AUCins.0‐6h of M1, geometric mean (90% CI)” value [2]?
The value was 192 (171–217) pmol·h/L.

What about the “AUCins.6‐30h of M1, geometric mean (90% CI)” value [2] of the same substance?
Its value is 1086 (1000–1179) pmol·h/L.

And the “Hypoglycaemic events at various time points after the clamp period” value [3]?
The value was 16.

What about the Injection site reactions ([3]; mild, single s.c. 0.4 U/kg) of the same substance?
Its Injection site reactions is “one”.

And the Tolerability ([3]; single s.c. 0.4 U/kg)?
Its Tolerability is “generally well tolerated”.

What about the “Number of AEs during or after administration” value ([3]; single s.c. 0.4 U/kg) of the same substance?
The value was 34 AEs.

What about the “Patients who experienced AEs during or after administration” value ([3]; single s.c. 0.4 U/kg) of the same substance?
The value was 20 patients.

And the “Patients who experienced AEs during or after administration, percentage” value ([3]; single s.c. 0.4 U/kg)?
The value was 17.9%.

Which “AUCGIR0–30h (secondary analysis), geometric LS mean ratio (90% CI) vs US IG” value ([1]; including very low response profiles, linear mixed model, vs US IG, n = 111) does the source give for insulin glargine [EU IG] here?
Its value is 0.96 (0.77–1.20) ^e.

And the “GIRmax, geometric LS mean ratio (90% CI) vs US IG” value ([1]; primary PD, vs US IG, N = 102)?
Its value is 0.98 (0.90–1.07).

What about the “AUCGIR0–6h, geometric mean (90% CI)” value ([1]; secondary PD) of the same substance?
The value was 72.8 (49.4–107) mg/kg.

What about the “AUCGIR6–30h, geometric mean (90% CI)” value ([1]; secondary PD) of the same substance?
Its value is 567 (418–769) mg/kg.

And the “AUCGIR0–6h, geometric LS mean ratio (90% CI) vs US IG” value [1, 5]?
The value was 0.82 (0.55–1.23).

What about the “AUCGIR6–30h, geometric LS mean ratio (90% CI) vs US IG” value [1, 5] of the same substance?
The value was 1.09 (0.79–1.48).

And the “AUCins.0‐6h of M1, geometric LS mean ratio (90% CI) vs US IG” value ([2]; vs US IG, N = 73 (MYL-1501D), 71 (EU IG))?
The value was 1.06 (0.93–1.20).

What about the “AUCins.0–30h of M1, geometric LS mean ratio (90% CI) vs US IG” value [2, 6] of the same substance?
The value was 1.01 (0.94–1.08).

And the “AUCins.6‐30h of M1, geometric LS mean ratio (90% CI) vs US IG” value [2, 6]?
The value was 1.00 (0.93–1.08).

And the “Cins.max of M1, geometric LS mean ratio (90% CI) vs US IG” value [2, 6]?
The value was 1.02 (0.96–1.08).

What about the “AUCins.0‐6h of M1, geometric mean (90% CI)” value [2] of the same substance?
Its value is 203 (180–229) pmol·h/L.

And the “AUCins.6‐30h of M1, geometric mean (90% CI)” value [2]?
Its value is 1088 (1001–1181) pmol·h/L.

And the “AUCins.0–30h, geometric LS mean ratio (90% CI) vs US IG” value ([4]; N = 107)?
The value was 1.02 (0.95–1.09).

And the “Cins.max, geometric LS mean ratio (90% CI) vs US IG” value ([4]; N = 110)?
The value was 1.00 (0.93–1.08).

And the “Hypoglycaemic events at various time points after the clamp period” value [3]?
The value was “six”.

And the Tolerability ([3]; single s.c. 0.4 U/kg)?
Its Tolerability is “generally well tolerated”.

What about the “Number of AEs during or after administration” value ([3]; single s.c. 0.4 U/kg) of the same substance?
Its value is 34 AEs.

And the “Patients who experienced AEs during or after administration” value ([3]; single s.c. 0.4 U/kg)?
The value was 24 patients.

And the “Patients who experienced AEs during or after administration, percentage” value ([3]; single s.c. 0.4 U/kg)?
The value was 21.1%.
